# Most compounds without a hit are left out; they make up all but 2.1% or so of the library.
# Runt-SMMHC FRET – inhibitors of RUNX1 Runt–CBFb-SMMHC binding, primary screen, biochemical, FRET, Cerulean-Runt, Venus-CBFb-SMMHC, uHTS. Runt-related transcription factor 1 (Homo sapiens) + Core-binding factor subunit beta …. Cerulean-Runt/Venus-CBFb-SMMHC FRET ratio 530/480, 1 h. inhibition, % at 20 µM. 0.74% of 220,000 active. AID 1434, 2008;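 active = mean inhibition across duplicate retests at 20 µM reaching about 50%, limit read from the data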;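 note: 0% = DMSO wells and 100% = wells with excess untagged CBFb-SMMHC; inhibitors lower the FRET ratio by blocking Runt binding to CBFb-SMMHC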
# Target sequence (Q01196 whole entry, looked up): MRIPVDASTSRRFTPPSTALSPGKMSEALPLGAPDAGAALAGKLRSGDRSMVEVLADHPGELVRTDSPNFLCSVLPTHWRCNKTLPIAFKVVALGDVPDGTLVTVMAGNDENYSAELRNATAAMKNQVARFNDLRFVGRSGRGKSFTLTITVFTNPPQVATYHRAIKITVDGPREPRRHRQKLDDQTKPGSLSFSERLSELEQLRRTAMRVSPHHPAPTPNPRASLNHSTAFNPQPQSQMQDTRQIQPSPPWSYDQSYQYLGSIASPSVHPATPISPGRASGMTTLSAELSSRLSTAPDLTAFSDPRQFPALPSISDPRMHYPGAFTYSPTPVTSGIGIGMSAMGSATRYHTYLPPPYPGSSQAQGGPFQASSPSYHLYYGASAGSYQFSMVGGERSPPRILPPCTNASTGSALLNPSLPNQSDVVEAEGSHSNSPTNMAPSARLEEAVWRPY
# Target sequence (Q13951 whole entry, looked up): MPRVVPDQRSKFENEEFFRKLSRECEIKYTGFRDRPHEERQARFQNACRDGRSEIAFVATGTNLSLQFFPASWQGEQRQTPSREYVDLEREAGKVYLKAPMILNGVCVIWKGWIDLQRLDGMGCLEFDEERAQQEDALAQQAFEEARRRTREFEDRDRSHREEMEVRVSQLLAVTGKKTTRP
# RanGTP-Impb inh – inhibitors of RanGTP-importin-beta interaction, primary screen, biochemical, FRET, CFP-Ran, YFP-importin-beta, homogeneous; Ran GTPase (GTP-bound) - importin-beta complex; cell-free CFP-Ran/YFP-importin-beta FRET ratio; inhibition, % (concentration not given with the values); 1.1% of 300,000 active;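 active = more than half of the replicate wells show a fall in the fluorescence ratio signal beyond about 16%, limit read from the data, passing the limit was not always enough; inconclusive = exactly half of the replicate wells pass the set limit; inactive = fewer than half of replicates pass the limit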;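 note: 0% = DMSO wells and 100% = Ran loaded with GDP instead of GTP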
# Runt-CBFb FRET – inhibitors of RUNX1 Runt–CBFb binding, primary screen, biochemical, FRET, Cerulean-Runt, Venus-CBFb, uHTS | Runt-related transcription factor 1 (Homo sapiens) + Core-binding factor subunit beta … | inhibition, % at 20 µM | Cerulean-Runt/Venus-CBFb FRET ratio 530/480, 1 h | 0.46% of 220,000 active;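 active = inhibition over about 50% at 20 µM in the single-dose screen, limit read from the data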;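 note: 0% = DMSO wells and 100% = excess unlabeled CBFb competitor control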
#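 Schedule: protein complex preformed 1 h, compound exposure 1 h, room temperature, dark; test system: Cerulean-labeled Runt domain protein; amount: 100 nM per protein; buffer or medium: Tris 50 mM pH 7.5, KCl, K2SO4, 0.01% BSA; read-out: loss of energy transfer signal; detection: FRET fluorescence; controls: 5 µM unlabeled CBFb as full-inhibition high control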
# MEX-5 binding – MEX-5 zinc finger RNA-binding disruptors – biochemical, C. elegans, fluorescence polarization, MLPCN library, primary screen; AID 1832, 2009; 0.38% of 300,000 active; MEX-5/FITC-TCR2 RNA binding; active compounds read low; Zinc finger protein mex-5 (Caenorhabditis elegans), Q9XUB2; activity score (negative = inhibition of binding), % at 10 µM;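 active = inhibition past about -25% in most replicates, and total fluorescence under double the plate's negative control median, limit read from the data; inconclusive = replicates evenly split on the limit, or fluorescence at least double controls; inactive = too little inhibition in most replicates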;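 note: 0% = DMSO and -100% = 5 µM competing unlabeled TCR2 RNA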
# proKLK7 act – proKLK7 zymogen activators, primary screen, biochemical, fluorescence intensity. activation, % at 7 µM. 0.9% of 370,000 active. Kallikrein-7 (Homo sapiens), P49862. AID 652039, 2013. purified proKLK7, EDANS-DABCYL substrate fluorescence; 100% is mature enzyme control, 0% vehicle;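 active = activation above the mean of all tested compounds plus 3 SD, computed per campaign excluding outliers beyond control limits, cut at about 13% in these data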
# Active calls of the source: *; ? = inconclusive; nt = no result given.
SMILES,Runt-SMMHC FRET,RanGTP-Impb inh,Runt-CBFb FRET,MEX-5 binding,proKLK7 act
Cc1cccc(NC(=S)N/N=C/c2ccc(Cl)c([N+](=O)[O-])c2)c1,-25,44*,0,-3,1
CCOc1cc(/C=C/c2cccc[n+]2C)ccc1OCC(=O)Nc1ccc(C)cc1,nt,-3,nt,-43*,2
Cc1cc(C(=O)OCC(=O)NCCc2ccccc2)c2ccccc2n1,nt,nt,nt,nt,-1
CCCS(=O)(=O)NC(=O)C1(C)CCN(C(=O)c2cccs2)C1 (configuration not stated),nt,nt,nt,nt,0
COCOc1ccc(/C=C2/Oc3cc(OCOC)cc(OCOC)c3C2=O)c(OCOC)c1,nt,104*,nt,0,nt
CC1Cc2cc(S(=O)(=O)N3CCC(C(N)=O)CC3)ccc2N1C(=O)C1CC1 (configuration not stated),nt,18*,nt,-6,0
O=C(Nc1ccc(Cl)cn1)c1cc2c(s1)-c1ccccc1OC2,38,58*,32,0,-18
CC1=C(C(N)=O)C(c2ccc(Cl)c(Cl)c2)n2ncnc2N1 (configuration not stated),nt,1,nt,-2,0
NS(=O)(=O)c1ccc(NC(=O)COC(=O)CCCN2C(=O)c3cccc4cccc(c34)C2=O)cc1,nt,nt,nt,nt,4
CCN(Cc1cnn(C)c1)C(=O)c1ccc2nc(Cc3ccccc3F)oc2c1,nt,nt,nt,nt,0
Cc1ccc(-c2ccc(NC(=O)C3C4C=CC(C4)C3C(=O)O)cc2)o1 (configuration not stated),5,30*,8,1,1
N#CC1=C(N)Oc2cc(N)ccc2C1C1CC=CCC1 (configuration not stated),41,141*,42,3,4
COc1ccc(N=c2oc3cc(O)ccc3cc2C(=O)Nc2ccccn2)cc1OC,92*,5,55*,-5,0
CCOc1ccc(CCNC(=O)COC(=O)c2ccccc2O)cc1OCC,-1,-1,-2,-2,2
NSc1nc(N)c2nc(-c3ccccc3)c(-c3ccccc3)nc2n1,69*,36*,43,3,0
CCOc1cc(C2C(C#N)=C(N)OC(C)=C2C(C)=O)cc(Br)c1O (configuration not stated),1,19*,1,-69*,3
Cc1nc(C(=O)NCCO)cc2c1[nH]c1ccccc12,nt,-1,nt,0,8
CC(=O)c1cc(NC(=O)c2ccc(Cl)cc2)c(=O)oc1/C=C/N(C)C,-44,-1,4,-26*,0
CCCC(=O)Nc1nn(C)c2nc3c(C)cccc3cc12,39,31*,20,1,1
Nc1c(Cl)cc(-c2[nH]c3cc(C(=O)NCCO)ccc3c(=O)c2O)cc1Cl,nt,0,nt,?,-34
Oc1c(Br)cc(/C=N/n2c(-c3ccccc3)n[nH]c2=S)c(Br)c1O,nt,-3,nt,-52*,nt
O=C1C2CC=C(Cl)CC2C(=O)N1CCCCCCN1C(=O)C2CC=C(Cl)CC2C1=O (configuration not stated),-115,-10,-31,-28*,1
N#CC1=C(N)Oc2cc(O)ccc2C1c1ccccc1 (configuration not stated),65*,53*,49,-2,0
CN1CCc2nc(NC(=O)c3cccc(OC(F)F)c3)sc2C1,69*,19*,23,3,-1
COc1ccc2oc(C)c(C(N)=O)c2c1,-4,2,0,0,0
SMILES,Runt-SMMHC FRET,RanGTP-Impb inh,Runt-CBFb FRET,MEX-5 binding,proKLK7 act
CCOc1ccc(CCNC(=O)COC(=O)c2cccnc2OCC)cc1OCC,0,20*,1,1,0
C#CCN1C=CC(=O)[C@@H](OC(=O)Nc2ccc(Cl)cc2)[C@H]1c1ccccc1Br,nt,nt,nt,nt,0
COc1cc2c(cc1OC)C(c1ccc(-c3ccccc3Cl)o1)=NCC2,-14,-15,6,2,1
CC(C)Cc1csc(NC(=O)c2ccc(Cl)cc2)c1C(=O)O,-2,-2,1,4,0
COc1ccc(S(=O)(=O)C(C#N)c2nc3ccccc3nc2N2CCCC(C)C2)cc1 (configuration not stated),0,13,6,-7,-3
Cc1[nH]c2ccccc2c1/C=C/C(=O)c1ccccc1,-36,41*,-31,nt,1
O=C(Nc1ccc2nc(-c3cccs3)c(-c3cccs3)nc2c1)NC1CC1,-73,121*,-13,-2,-29
CCCCNC(=O)c1nc(-c2cc3ccccc3[nH]2)oc1-c1cccc(C(F)(F)F)c1,nt,nt,nt,nt,1
O=c1[nH]c(Nc2ccccc2Cl)cc2ccccc12,nt,39*,nt,-1,-2
Cc1ccccc1S(=O)(=O)NC(=O)C1(C)CCN1C(=O)c1c(C)noc1C (configuration not stated),nt,nt,nt,nt,0
O=C(/C=C/c1ccccc1)Nc1cccc(C(=O)NC2CC2)c1,nt,nt,nt,nt,1
Nc1nc(Cl)nc2c1ncn2C1OCC(O)C(O)C1O (configuration not stated),nt,nt,nt,nt,0
O=c1c2ccccc2c(/C=N/n2cnnc2)c(O)n1-c1ccccc1,4,-2,2,-3,1
Cc1ccc2c(n1)sc1c(-c3ccc(Br)cc3)c(C#N)c(N)nc12,92,79*,32,-1,-2
COc1ccc(C)cc1S(=O)(=O)Nc1ccncc1,-4,14*,1,-2,0
Cc1occc1-c1nnc(SCC(=O)N(C)c2ccccc2)n1C,nt,26*,nt,1,-1
CCN(C[C@H]1N[C@@](C)(C(=O)OC)[C@H]2C(=O)N(C)C(=O)[C@@H]12)C(=O)Nc1ccc(Cl)cc1,nt,nt,nt,nt,0
CCC(C)NC(=O)/C=C1\Sc2ccccc2NC1=O (configuration not stated),3,14,0,-2,0
COCCCNC(=O)/C(C#N)=C/c1c(N2CCN(c3ccccc3)CC2)nc2c(C)cccn2c1=O,nt,32*,nt,-5,6
CCN(CC)c1ccc2cc(C#N)c(=O)oc2c1,92*,115*,82*,-57*,-1
Cc1ccc(/C(N)=N/OC(=O)N2CCOCC2)cc1,-120,3,74*,-2,0
CC1(C)CC(=O)C=C(Nc2ccc(F)cc2F)C1,2,35*,-2,1,-3

# Bioassay records: PubChem BioAssay, several laboratories
